Measurements taken from ChEMBL document CHEMBL1151962, “Identification of N,1,4,4-tetramethyl-8-{[4-(4-methylpiperazin-1-yl)phenyl]amino}-4,5-dihydro-1H-pyrazolo[4,3-h]quinazoline-3-carboxamide (PHA-848125), a potent, orally available cyclin dependent kinase inhibitor” (J Med Chem, 2009).
Values after ≈ are worked out from the molar mass of the structure shown.

How the values were obtained:
[1] = Solubility at pH 7; type: physicochemical; details: buffer
[2] = biological target: Cyclin-dependent kinase 2 (Homo sapiens, UniProt P24941); experiment: Inhibition of CDK2/Cyclin A
Aurora kinase A = biological target: T1, Aurora kinase A (Homo sapiens, UniProt O14965); experiment: Inhibition of Aurora A
T1 sequence (O14965 whole entry): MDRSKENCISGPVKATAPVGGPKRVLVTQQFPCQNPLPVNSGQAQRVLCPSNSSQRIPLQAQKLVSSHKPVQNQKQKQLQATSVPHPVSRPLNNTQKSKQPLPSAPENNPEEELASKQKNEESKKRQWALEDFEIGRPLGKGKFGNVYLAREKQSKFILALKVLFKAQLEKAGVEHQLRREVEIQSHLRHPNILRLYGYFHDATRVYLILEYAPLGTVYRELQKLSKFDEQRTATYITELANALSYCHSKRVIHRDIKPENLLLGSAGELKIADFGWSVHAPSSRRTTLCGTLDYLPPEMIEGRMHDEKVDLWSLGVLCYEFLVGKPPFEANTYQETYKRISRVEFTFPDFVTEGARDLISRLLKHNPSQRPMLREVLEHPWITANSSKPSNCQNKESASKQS

A2780 = experiment: Antiproliferative activity against human A2780 cells after 72 hrs by cell Titer_Glo assay; type: functional, cell-based; details: A2780, 72 h
Procedure, shortened: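 A2780 cells were seeded at 10000–30000 cells/cm² in medium with 10% FCS. After 24 h they were treated with serial dilutions of compound, in two replicates. Cell amount was read by Cell Titer Glo 72 h after treatment. IC50 came from sigmoidal fitting.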

[3] = Solubility in 5% dextrose; type: physicochemical
Cytochrome P450 3A4 = Cytochrome P450 3A4 (Homo sapiens, UniProt P08684); experiment: Inhibition of human CYP3A4 assessed as compound remaining by LC/MS/MS analysis; type: ADME; set-up: concentration or dose not given beside the values
Homo sapiens = species: Homo sapiens; experiment: Protein binding in human plasma; details: read-out: PPB (converted)
[4] = Half life in fasted nu/nu mouse at 10 mg/kg, iv by LC/MS/MS analysis; type: ADME, organism-based; set-up: dose 10 mg/kg, route intravenous; details: in vivo
Procedure, shortened: (§1)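 Overnight-fasted male Nu/Nu mice received a single 10 mg/kg dose iv or orally, in 5% dextrose vehicle, given as the hydrochloride salt. Three mice per route. Saphenous vein blood was drawn predose and at 0.083 (iv) or 0.25 (po), 0.5, 1, 6 and 24 h. Samples were spun at 10000g for 3 min at 4 °C, and plasma was stored at -80 °C until analysis.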

[5] = Clearance in fasted nu/nu mouse at 10 mg/kg, iv by LC/MS/MS analysis; type: ADME, organism-based; set-up: dose 10 mg/kg, route intravenous; details: in vivo; procedure, shortened: as §1
[6] = Volume of distribution at steady state in fasted nu/nu mouse at 10 mg/kg, iv by LC/MS/MS analysis; type: ADME, organism-based; set-up: dose 10 mg/kg, route intravenous; details: in vivo, read-out: Vdss; procedure, shortened: as §1
[7] = Half life in fasted nu/nu mouse at 10 mg/kg, po by LC/MS/MS analysis; type: ADME, organism-based; set-up: dose 10 mg/kg, route oral; details: in vivo; procedure, shortened: as §1
[8] = AUC in fasted nu/nu mouse at 10 mg/kg, po LC/MS/MS analysis; type: ADME, organism-based; set-up: dose 10 mg/kg, route oral; details: plasma; procedure, shortened: as §1
[9] = Oral bioavailability in fasted nu/nu mouse at 10 mg/kg by LC/MS/MS analysis; type: ADME, organism-based; details: in vivo; procedure, shortened: as §1
[10] = Cmax in fasted nu/nu mouse at 10 mg/kg, po by LC/MS/MS analysis; type: ADME, organism-based; set-up: dose 10 mg/kg, route oral; details: in vivo; procedure, shortened: as §1

Cytochrome P450 3A4, sequence (P08684 whole entry): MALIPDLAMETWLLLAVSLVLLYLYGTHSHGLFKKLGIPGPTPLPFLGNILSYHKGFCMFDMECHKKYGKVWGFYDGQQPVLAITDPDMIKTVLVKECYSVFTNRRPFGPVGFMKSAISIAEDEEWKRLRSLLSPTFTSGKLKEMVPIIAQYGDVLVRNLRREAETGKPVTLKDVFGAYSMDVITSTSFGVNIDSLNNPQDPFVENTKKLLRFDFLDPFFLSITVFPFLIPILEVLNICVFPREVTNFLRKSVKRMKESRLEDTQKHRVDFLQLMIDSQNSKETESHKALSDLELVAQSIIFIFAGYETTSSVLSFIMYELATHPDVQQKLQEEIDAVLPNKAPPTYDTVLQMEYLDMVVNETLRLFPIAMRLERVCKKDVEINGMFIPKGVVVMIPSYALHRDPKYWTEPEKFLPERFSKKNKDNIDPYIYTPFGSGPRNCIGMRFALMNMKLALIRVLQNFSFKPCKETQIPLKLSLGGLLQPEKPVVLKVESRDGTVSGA

| Structure (SMILES) | solubility [1] [µM] | IC50 [2] [nM] | IC50 (Aurora kinase A) [nM] | IC50 (A2780) [nM] | also measured |
| --- | --- | --- | --- | --- | --- |
| CNC(=O)c1nn(C)c2c1C(C)(C)Cc1cnc(Nc3ccc(OC4CCN(C)CC4)cc3)nc1-2 | 183 (≈ 87 µg/mL) | 29 | 1340 | 170 |  |
| CNC(=O)c1nn(C)c2c1C(C)(C)Cc1cnc(Nc3cccc(CN4CCN(C)CC4)c3)nc1-2 | 162 (≈ 76.9 µg/mL) | 59 | 1180 | 570 |  |
| Cn1nc(C(N)=O)c2c1-c1nc(Nc3ccccc3)ncc1CC2(C)C | < 1 | 24 | > 10000 | 170 |  |
| Cn1nc(C(N)=O)c2c1-c1nc(Nc3ccccc3)ncc1CC2 | 3 (≈ 0.961 µg/mL) |  |  |  |  |
| CNC(=O)c1nn(C)c2c1C(C)(C)Cc1cnc(Nc3ccc(CN(C)C)cc3)nc1-2 | 206 (≈ 86.4 µg/mL) | 35 | > 5000 | 110 |  |
| Cn1nc(C(N)=O)c2c1-c1nc(Nc3ccc(N4CCOCC4)cc3)ncc1CC2 | 10 (≈ 4.05 µg/mL) | 14 | 51 | 120 |  |
| CN1CCN(c2cccc(Nc3ncc4c(n3)-c3c(c(C(N)=O)nn3C)CC4)c2)CC1 | 47 (≈ 19.7 µg/mL) | 1 | 30 | 30 |  |
| CN1CCN(c2ccc(Nc3ncc4c(n3)-c3c(c(C(N)=O)nn3C)C(C)(C)C4)cc2)CC1.Cl |  |  |  |  | solubility [3]: 3400 µg/mL; Activity (Cytochrome P450 3A4): 82%; fraction unbound (Homo sapiens): 0.01 |
| Cn1nc(C(=O)NC2CCCC2)c2c1-c1nc(Nc3ccccc3)ncc1CC2 | 1 (≈ 0.388 µg/mL) |  |  |  |  |
| CNC(=O)c1nn(C)c2c1C(C)(C)Cc1cnc(Nc3ccc(N(C)C)cc3)nc1-2 | 56 (≈ 22.7 µg/mL) | 59 | 855 | 500 |  |
| CNC(=O)c1nn(C)c2c1C(C)(C)Cc1cnc(Nc3ccc(N4CCOCC4)cc3)nc1-2 | 46 (≈ 20.6 µg/mL) | 137 | 649 | 370 |  |
| CNC(=O)c1nn(C)c2c1CCc1cnc(Nc3ccc(N4CCN(C)CC4)cc3)nc1-2 | 211 (≈ 91.3 µg/mL) | 45 | 175 | 190 |  |
| CNC(=O)c1nn(C)c2c1C(C)(C)Cc1cnc(Nc3ccc(CN(C)C)cc3)nc1-2.Cl |  |  |  |  | solubility [3]: 10000 µg/mL; Activity (Cytochrome P450 3A4): 77%; half-life [4]: 84 min; clearance [5]: 53.3 mL/min/kg; Vd [6]: 4.04 L/kg; half-life [7]: 204 min; AUC [8]: 1.97 µM·h; bioavailability [9]: 28%; Cmax [10]: 570 nM; fraction unbound (Homo sapiens): 0.05 |
| CNC(=O)c1nn(C)c2c1C(C)(C)Cc1cnc(Nc3ccc(OC4CCN(C)CC4)cc3)nc1-2.Cl |  |  |  |  | solubility [3]: 10000 µg/mL; Activity (Cytochrome P450 3A4): 63%; half-life [4]: 114 min; clearance [5]: 43.7 mL/min/kg; Vd [6]: 5.27 L/kg; half-life [7]: 234 min; AUC [8]: 2.51 µM·h; bioavailability [9]: 38%; Cmax [10]: 600 nM |
| CNC(=O)c1nn(C)c2c1C(C)(C)Cc1cnc(Nc3ccc(CN4CCN(C)CC4)cc3)nc1-2.Cl |  |  |  |  | solubility [3]: 10000 µg/mL; Activity (Cytochrome P450 3A4): 50%; half-life [4]: 108 min; clearance [5]: 31.6 mL/min/kg; Vd [6]: 3.23 L/kg; half-life [7]: 252 min; AUC [8]: 3.37 µM·h; bioavailability [9]: 42%; Cmax [10]: 770 nM; fraction unbound (Homo sapiens): 0.01 |
| CNC(=O)c1nn(C)c2c1C(C)(C)Cc1cnc(Nc3cccc(CN(C)C)c3)nc1-2 | 193 (≈ 81 µg/mL) | 83 | 2940 | 500 |  |
| CNC(=O)c1nn(C)c2c1C(C)(C)Cc1cnc(Nc3cccc(OC4CCN(C)CC4)c3)nc1-2 | 160 (≈ 76.1 µg/mL) | 47 | 1580 | 390 |  |
| Cn1nc(C(=O)Nc2ccccc2)c2c1-c1nc(Nc3ccccc3)ncc1CC2 | 1 (≈ 0.396 µg/mL) |  |  |  |  |
| CN1CCN(c2ccc(Nc3ncc4c(n3)-c3c(c(C(N)=O)nn3C)CC4)cc2)CC1 | 156 (≈ 65.3 µg/mL) | 2 | 53 | 30 |  |
| Cn1nc(C(=O)NC2CC2)c2c1-c1nc(Nc3ccccc3)ncc1CC2 | 1 (≈ 0.36 µg/mL) |  |  |  |  |

The next lines start with results.

| solubility [1] [µM] | IC50 [2] [nM] | IC50 (Aurora kinase A) [nM] | IC50 (A2780) [nM] | Structure (SMILES) | also measured |
| --- | --- | --- | --- | --- | --- |
| 121 (≈ 55.8 µg/mL) | 160 | 638 | 870 | CNC(=O)c1nn(C)c2c1C(C)(C)Cc1cnc(Nc3cccc(CN4CCOCC4)c3)nc1-2 |  |
| 51 (≈ 22.8 µg/mL) | 248 | 625 | 700 | CNC(=O)c1nn(C)c2c1C(C)(C)Cc1cnc(Nc3cccc(N4CCOCC4)c3)nc1-2 |  |
| 182 (≈ 83.8 µg/mL) | 31 | 1000 | 530 | CNC(=O)c1nn(C)c2c1C(C)(C)Cc1cnc(Nc3cccc(N4CCN(C)CC4)c3)nc1-2 |  |
| 1 (≈ 0.334 µg/mL) |  |  |  | CNC(=O)c1nn(C)c2c1CCc1cnc(Nc3ccccc3)nc1-2 |  |
| 7 (≈ 2.55 µg/mL) | 74 | 364 | 2380 | Cn1nc(C(=O)NCCO)c2c1-c1nc(Nc3ccccc3)ncc1CC2 |  |
| 133 (≈ 61.4 µg/mL) | 36 | 535 | 350 | CNC(=O)c1nn(C)c2c1C(C)(C)Cc1cnc(Nc3ccc(CN4CCOCC4)cc3)nc1-2 |  |
| 1 (≈ 0.41 µg/mL) | 1050 | 374 | 580 | Cn1nc(C(=O)NCc2ccccc2)c2c1-c1nc(Nc3ccccc3)ncc1CC2 |  |
| 41 (≈ 16.6 µg/mL) | 220 | 1440 | 3010 | CNC(=O)c1nn(C)c2c1C(C)(C)Cc1cnc(Nc3cccc(N(C)C)c3)nc1-2 |  |
| 170 (≈ 80.7 µg/mL) | 55 | 1620 | 240 | CNC(=O)c1nn(C)c2c1C(C)(C)Cc1cnc(Nc3ccc(CN4CCN(C)CC4)cc3)nc1-2 |  |
| 98 (≈ 43.8 µg/mL) | 17 | 582 | 50 | CN1CCN(c2ccc(Nc3ncc4c(n3)-c3c(c(C(N)=O)nn3C)C(C)(C)C4)cc2)CC1 |  |
